Rows were chosen to be rich in hits. Some 1.5% of all compounds tested hit in one or more screens of this group.
EBI2 block = EBI2 receptor antagonists, beta-arrestin recruitment, primary screen, cell-based, luminescence, 7a,25-OHC stimulation, uHTS. G-protein coupled receptor 183 (Homo sapiens), P32249. 7a,25-OHC stimulated. inhibition, % at 5 µM. actives 0.81% (n = 360,000). AID 651636, 2012; in the data active = inhibition above about 38%;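 note: enzyme fragment complementation signal reports receptor beta-arrestin coupling in cells; 0% = agonist plus DMSO wells and 100% = wells without agonist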
Target sequence (P32249 whole entry, looked up, the tested form may be a part): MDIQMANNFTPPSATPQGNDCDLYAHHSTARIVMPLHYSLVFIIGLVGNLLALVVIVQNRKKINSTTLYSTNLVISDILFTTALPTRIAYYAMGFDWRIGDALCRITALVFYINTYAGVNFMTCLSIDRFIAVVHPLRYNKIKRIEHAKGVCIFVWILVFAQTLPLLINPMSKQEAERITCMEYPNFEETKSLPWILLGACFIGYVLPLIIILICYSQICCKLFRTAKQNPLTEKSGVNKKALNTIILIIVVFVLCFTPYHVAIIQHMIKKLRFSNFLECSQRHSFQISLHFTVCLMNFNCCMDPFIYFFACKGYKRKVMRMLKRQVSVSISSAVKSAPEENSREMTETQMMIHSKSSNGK
CXCR6 inh = CXCR6 receptor inhibitors, primary screen, cell-based, beta-arrestin, luminescence, CHO-K1 PathHunter, 1536-well | inhibition, % at 20 µM | actives 0.36% (n = 360,000); in the data active = inhibition above about 34%, passing the limit was not always enough;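 note: antagonist mode with CXCL16 agonist at 10 nM final; 0% = 10 nM CXCL16 with DMSO and 100% = unstimulated wells without agonist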
APJ antagonist = antagonists of human apelin receptor APJ, primary screen, CHO-K1 cells, beta-arrestin complementation, luminescence. AID 2521, 2010. actives 0.32% (n = 330,000). P35414. inhibition, % at 20 µM;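 active = inhibition above about 40% at 20 µM, limit read from the data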;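 note: cells challenged with 10 nM apelin-13 agonist together with compound; plate controls were apelin-13 plus DMSO wells for no effect and DMSO wells lacking apelin-13 for full effect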
CCR6 antag = CCR6 receptor antagonists, primary screen, cell-based, CHO-K1, luminescence, beta-arrestin, uHTS; C-C chemokine receptor type 6 (Homo sapiens), P51684; CHO-K1 CCR6 PathHunter beta-arrestin, CCL20-stimulated; inhibition, % at 20 µM; actives 0.49% (n = 340,000); AID 493098, 2011;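 active = compounds whose inhibition of the agonist-driven luminescence signal at 20 µM reaches about 50%, limit read from the data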;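 note: cells stimulated with CCL20 at 14 nM final; plate controls were DMSO with CCL20 for no effect and DMSO without agonist for full effect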
APJ ag = agonists of human apelin receptor APJ, primary screen, CHO-K1 cells, PathHunter beta-arrestin, luminescence; P35414; 0% DMSO wells, 100% apelin; activation, % at 20 µM; actives 0.11% (n = 330,000); AID 2520, 2010;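 active = activation more than six SD over the plate average, tested at 20 µM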;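 note: 0% = DMSO alone and 100% = apelin-13 at 10 nM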
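Assay system – PathHunter CHO-K1 APJ (AGTRL-1) beta-arrestin reporter cells · Compound – one dose, 20 µM compound, 1% DMSO · Timing – compound 90 min 25 °C, reagent 1 h · Measured by – luminescence from split beta-galactosidase complementation, Galacton Star/Emerald II substrate · Measure – beta-arrestin recruitment to APJ as agonist activity, luminescent signal · Benchmarks – DMSO vs Apelin-13 10 nM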
EBI2 conf = EBI2 antagonist hit retest, beta-arrestin, confirmation, cell-based, single concentration, luminescence, 7a,25-OHC stimulation; shares compounds with EBI2 block; 7a,25-OHC antagonism; inhibition, % at 5 µM; actives 29% (n = 2,400); AID 651997, 2013;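 active = inhibition of at least 50%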
EBI2 agonist = EBI2 agonist activity of antagonist hits, confirmation, counter-screen for EBI2 antagonist project, cell-based, single concentration, agonist mode, luminescence. activation, % at 5 µM. EBI2-expressing cells, 60 min; 0% vehicle, 100% 7α,25-dihydroxycholesterol control. shares compounds with EBI2 block. 2,400 tested, under 10 active;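 active = activation of at least 50%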
bGal cs = E. coli beta-galactosidase enzyme inhibition, confirmation, counter-screen for EBI2 antagonist project, biochemical, luminescence, single concentration | actives 1% (n = 2,400) | inhibition, % at 5 µM | purified beta-galactosidase, luminescent Galacton Star, 15 min | shares compounds with EBI2 block;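 active = replicate-average signal at least 3 plate SD below neutral wells, shown as high inhibition, flagging enzyme-inhibiting false positives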;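 note: 0% = DMSO wells with enzyme and 100% = wells lacking enzyme; higher means stronger loss of beta-gal luminescence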
An asterisk follows results filed as active; / = not tested or not shown.

SMILES	EBI2 block	CXCR6 inh	APJ antagonist	CCR6 antag	APJ ag	EBI2 conf	EBI2 agonist	bGal cs
Fc1ccc(Nc2ccc(-c3ccc(F)cc3)nn2)cc1	59.9*	-1.2	-14.4	8.1	-1.9	28.1	-1.3	-7.5
Cc1cc(C#N)c(C)c(SCc2[nH]nc3c2C(c2ccccc2)C(C#N)=C(N)O3)n1 (configuration not stated)	67.7*	7.5	3.8	19.8	-1.0	54.8*	-0.2	6.7
Cc1ccccc1OCC(=O)N1CCC2(CC1)CC(=O)c1ccccc1O2	29.8	8.9	1.8	4.2	-2.3	/	/	/
CCOC(=O)N1CCN(C(=O)c2cc3c(s2)-c2ccccc2OC3)CC1	82.3*	6.4	5.7	13.8	1.0	73.7*	-1.1	-10.1
O=S(=O)(SC1=NCCN1)c1ccccc1	-11.7	8.6	/	7.5	/	/	/	/
CC(C)[C@@H]1Cc2[nH][nH]c(=O)c2[C@H](c2ccc(F)cc2)O1	-5.1	-7.1	/	/	/	/	/	/
CCN(CC)S(=O)(=O)c1cccc(-c2nnc(SCCOc3ccccc3C)o2)c1	49.7*	0.1	12.0	18.4	-6.6	34.8	-0.2	-1.3
O=C(/C=C/c1ccc(Br)cc1)NCc1cccs1	64.8*	-1.3	-18.7	12.7	1.1	48.1	0.2	4.3
COCCN1C(=O)c2cc(C(=O)Nc3cccc(F)c3)ccc2C1Nc1cccc(F)c1 (configuration not stated)	75.2*	0.2	-0.1	2.4	3.0	38.9	-0.2	-16.4
Cc1ccccc1CN1CCC(n2nccc2NC(=O)CCOc2ccccc2)CC1	5.9	-0.7	5.6	9.1	0.7	/	/	/
O=C(Nc1cc(S(=O)(=O)Nc2ccc(Cl)cc2)ccc1O)c1ccc(S(=O)(=O)N2CCCCCC2)cc1	10.5	2.6	-13.8	9.0	-1.6	/	/	/
Cc1ccc(NC2=CC(=O)CC(c3ccc(Cl)cc3)C2)cc1 (configuration not stated)	82.0*	9.2	0.9	1.4	-1.7	79.2*	-1.2	-7.9
CCS(=O)(=O)N1CCN(C(=O)c2ccc(-c3ccccc3)cc2)CC1	83.4*	1.0	8.3	-22.8	1.5	56.4*	-0.1	-23.5
Cc1ccc(OCC(=O)N2CCN(S(=O)(=O)c3ccc4c(c3)OCCO4)CC2)c(C)c1	70.4*	1.9	9.9	10.4	-0.6	52.9*	1.9	3.5
COc1ccc2c(C)c(C(=O)N3CCN(Cc4ccccc4)CC3)oc2c1	44.9*	-3.4	-3.4	18.6	-1.1	15.0	0.3	7.3
COc1ccccc1OCc1nnc(SCC(=O)Nc2nnc(C3CC3)s2)n1C	2.4	-12.2	2.3	10.0	-0.4	/	/	/
CC(C)NC(=O)C1C(c2ccc(C(F)(F)F)cc2)=Nc2ccccc2N1C(=O)c1cccc2ccccc12 (configuration not stated)	0.5	/	/	/	/	/	/	/
Cc1ccc(-n2c(Cc3cccn3C)nnc2SCC(=O)Nc2ccc3c(c2)OCO3)cc1	24.1	-10.4	-12.7	-4.2	0.2	/	/	/
O=C1NN=C2CCCCCC12 (configuration not stated)	3.3	-1.0	/	/	/	/	/	/
CC1(NC(=O)CC(c2ccccc2)(c2ccccc2)c2ccccc2)CCN(CCCc2ccccc2)C1=O (configuration not stated)	7.0	32.1	12.2	19.4	0.7	/	/	/
Cc1ccc2nc(/C(C#N)=C\c3ccc(N4CCOCC4)o3)[nH]c2c1	6.4	14.0	9.4	20.8	0.3	/	/	/
O=C(NCCN1C(=O)S/C(=C\c2ccc(Cl)cc2)C1=O)c1ccc(F)c(S(=O)(=O)N2CCOCC2)c1	66.9*	0.5	-8.3	-5.0	0.2	47.9	2.1	-1.0

Screening data: PubChem BioAssay, Sanford-Burnham Center for Chemical Genomics
